Converted amounts (≈) assume the structure as drawn. The source made the active and inactive calls. No cut-off for these calls is given here.

Consider four compounds from ChEMBL document CHEMBL2331195, “Lahorenoic acids A-C, ortho-dialkyl-substituted aromatic acids from the biocontrol strain Pseudomonas aurantiaca PB-St2” (J Nat Prod, 2013).

The test system of assay [1] is Arthrobacter crystallopoietes. Put plainly: Antibacterial activity against Arthrobacter crystallopoietes DSM 20117 assessed as inhibition of visible bacterial growth after 24 hrs. The assay is classed as functional. The note with it: Crystallibacter crystallopoietes. The essentials: (§1)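 Broth microdilution MIC using 2-fold serial dilutions. A. crystallopoietes DSM 20117 was grown in tryptic soy broth, and B. cereus in half-concentrated Mueller–Hinton broth. Final inoculum was 10^5 CFU per well. After 24 h at 37 °C, the MIC was read as the lowest concentration with no visible growth. Values are means of three independent determinations.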

The test system of a further assay is Bacillus cereus. As to the kind of experiment: Antibacterial activity against Bacillus cereus assessed as inhibition of visible bacterial growth after 24 hrs. It is filed as functional. The essentials:
as §1

Assay [2] can be described thus: Antifungal activity against Colletotrichum falcatum assessed as inhibition of mycelial growth at 100 ug/disc incubated for 10 to 15 days at 25 degC. The assay is classed as functional. The essentials:
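Four C. falcatum strains from local sugar cane varieties (BF166, C01148, CP77400, SPF234) on potato dextrose agar; mycelial plug at plate centre, compound-loaded air-dried filter discs (25–200 μg, in methanol, chloroform or DMSO) placed 2 cm away; 10–15 days at 25 °C; zone of mycelial inhibition around disc; solvent discs as negative controls; three repeats in duplicate.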

The subject of another assay is HCT-116. As to the kind of experiment: Cytotoxicity against human HCT116 cells assessed as growth inhibition after 5 days by hemocytometry. It is filed as cell-based. Put shortly:
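HCT-116 cells were seeded at 5 × 10^4 cells/T25 flask in serum medium with 1% penicillin–streptomycin and 1% glutamine, at 37 °C and 5% CO2. Compound at various concentrations was added on day 3, followed by 120 h incubation. Cells were trypsinized, washed and resuspended in HBSS, then hemocytometer-counted. Counts were normalized to untreated control, and IC50 was derived by nonlinear regression.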

The subject of assay [3] is Mycobacterium tuberculosis. Put plainly: Antituberculosis activity against Mycobacterium tuberculosis H37Rv […] incubated for 7 days by Alamar blue assay. It is filed as functional. Put shortly:
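Virulent H37Rv (ATCC 27294) in 96-well plate; compounds from 10 mg/mL DMSO stock, 2-fold dilutions from top 100 μg/mL (1% v/v DMSO final); 7 days at 37 °C; growth by Alamar Blue fluorescence; MIC = lowest concentration giving ≥90% fluorescence inhibition versus untreated bacteria; rifampicin and isoniazid positive controls, 1% DMSO negative control.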
(In general: Resazurin is reduced to fluorescent resorufin, in cell work by metabolically active cells.)

A further assay has as its system MCF7. Put plainly: Solid tumor cytotoxicity against human MCF7 cells assessed as inhibition of cell colony formation by disc diffusion soft-agar colony formation assay. The assay is classed as functional, cell-based. The essentials: (§2)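 Cells plated in soft agar; compound dissolved in 250 μL DMSO, 15 μL applied to a cellulose disc on the plate; after incubation, colony-inhibition zone measured from disc edge to colony growth in zone units (200 zu = 6 mm); solid-tumour selectivity judged as ≥250 zu difference versus leukemia or normal CFU-GM cells.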
In general terms: Agar diffusion results depend on both activity and mobility in agar.

In the next assay the test system is LNCaP. Put plainly: Solid tumor cytotoxicity against human LNCAP cells assessed as inhibition of cell colony formation by disc diffusion soft-agar colony formation assay. It is filed as functional, cell-based. Put shortly: as §2
The subject of a further assay is H125. As to the kind of experiment: Solid tumor cytotoxicity against human H125 cells assessed as inhibition of cell colony formation by disc diffusion soft-agar colony formation assay. The assay is classed as functional, cell-based. Put shortly:
as §2

Turning to `Oc1ccc2nc3ccc(O)cc3nc2c1`, the MIC in assay [1] (DSM 20117, 24 h) was determined as 25 µg/mL (≈ 118 µM); in the assay with Bacillus cereus, 25 µg/mL (≈ 118 µM). Moreover, the “inhibition zone (IZ)” value in assay [2] is “inactive”. In addition, the IC50 result in the assay on HCT-116 (hct-116) is “Non-toxic”.
Regarding `COC(=O)CCCCCc1ccccc1/C=C/C(C)=O` [LAHORENOIC ACID B], the MIC90 in assay [3] (H37Rv ATCC 27292, 168 h) came out at 49.5 µg/mL (≈ 180 µM). The IC50 entry in the assay on HCT-116 (hct-116) is “Non-toxic”.
As for `O=C(O)c1cccc2nc3ccccc3nc12` [PHENAZINE-1-CARBOXYLIC ACID], the “inhibition zone (IZ)” value in the assay on MCF7, in the assay on LNCaP and with H125 was “Active” throughout. This compound displayed an MIC90 in assay [3] (H37Rv ATCC 27292, 168 h) of 32.9 µg/mL (≈ 147 µM). Besides, the inhibition zone (IZ) in assay [2] came out at 2 mm. Moreover, the IC50 with HCT-116 (Homo sapiens, HCT-116, 120 h, read-out: IC50) was 15.6 µM.
As to `Oc1ccc2nc3ccccc3nc2c1`, the MIC entry (in assay [1]; with Bacillus cereus) was “inactive” each time. The “inhibition zone (IZ)” value (in the assay on MCF7; in the assay with LNCaP; in the assay with H125; in assay [2]) was “inactive” throughout. Moreover, in assay [3], the MIC90 entry is “inactive”. In addition, in the assay on HCT-116 (hct-116), the IC50 entry was “Non-toxic”.

The term MIC denotes the least concentration at which growth counts as inhibited. In general, IC50 refers to the midpoint of a concentration-inhibition curve. As a reminder, the MIC90 is the lowest concentration that inhibits either 90% of growth or 90% of the strains tested, depending on the study.
